Compounds with a hit are over-represented: about 3.7% of the library has one in this group of screens.
MPTP block – permeability transition pore inhibition; isolated mouse mitochondria, Ca2+ swelling absorbance, 30 min; AID 602449; inhibition, % at 10 µM; 360,000 compounds, 1.4% hits;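 active = inhibition of 50% or more, scaled per plate between neutral and stimulator controls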
aDG glyco act – alpha-DG glycosylation activation. Pro5-aDG cells, alpha-DG glycosylation AlphaScreen (IIH6); 0% Pro5, 100% B10-LARGE cell signal. activation, % at 10 µM. 360,000 compounds, 0.22% hits. AID 624168;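 active = activation of at least 8% versus controls, or a plate z-score of at least 8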;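 note: Pro5 are CHO cells carrying HIG-tagged alpha-DG that lacks glycosylation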
proCasp3 act – procaspase-3 (human) activation | P42574 | recombinant procaspase-3 D3A, Ac-DEVD-pNA absorbance 405 nm | activation, % at 8.5 µM | 330,000 compounds, 0.11% hits | AID 463141;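 active = activation above the mean of all tested compounds plus 3 SD, cut at about 21% in these data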
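Evaluation: percent activation relative to control range; Material: Procaspase-3 D3A mutant, all three cleavage aspartates alanine; Compound: single dose, 8.5 µM nominal compound, 0.8% DMSO; Replication: one well per compound; Signal: absorbance at 405 nm, 0 and 120 min; Schedule: 1 h preincubation plus 2 h reaction at 25 °C.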
proCasp7 act – counter-screen for procaspase-3 activators: activators of human procaspase-7; P55210; recombinant procaspase-7, Ac-DEVD-pNA absorbance 405 nm; D23A/D198A/D206A triple mutant, cannot self-cleave; scale: DMSO 0, 5 µM enzyme 100; activation, % at 8.5 µM; 330,000 compounds, 0.093% hits; AID 463210;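 active = percent activation above the screen-wide mean plus 3 SD, cut at about 25% in these data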
Target sequence (P55210 whole entry D23A/D198A/D206A): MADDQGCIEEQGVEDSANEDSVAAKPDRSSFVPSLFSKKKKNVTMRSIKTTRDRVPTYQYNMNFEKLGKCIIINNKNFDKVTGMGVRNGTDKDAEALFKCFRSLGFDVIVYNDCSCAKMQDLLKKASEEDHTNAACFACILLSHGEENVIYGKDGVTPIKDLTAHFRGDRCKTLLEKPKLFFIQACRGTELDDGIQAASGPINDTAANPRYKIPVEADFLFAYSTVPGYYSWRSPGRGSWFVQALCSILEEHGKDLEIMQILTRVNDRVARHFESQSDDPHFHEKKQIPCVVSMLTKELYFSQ
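Assay system – Uncleavable procaspase-7 mutant enzyme · Quantity – 2 µM procaspase-7 mutant as dispensed · Times – 1 h preincubation, 2 h reaction · Dosing – single nominal 8.5 µM compound dose, 0.8% DMSO final · Buffer or medium – Zinc-free 50 mM HEPES buffer, pH 7.4, with NaCl and Triton X-100 · Detection – Epi-absorbance of released pNA at 405 nm, two timepoints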
NR3A LBD binder – modulators (binders) of human NR3A ligand-binding domain; NR3A LBD differential scanning fluorimetry, Tm shift; 0% = protein alone, 100% = glycine-bound protein; AID 1259313; Tm shift relative to glycine control, % at 25 µM; 340,000 compounds, 2.5% hits;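 active = melting temperature shift of at least 10% of the positive control shift, at one fixed dose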
Each line names hits and unclear results; the compound was inactive in the other large screens.

COc1ccccc1N(CC(=O)Nc1cccnc1)S(=O)(=O)c1ccccc1	none
NS(=O)(=O)c1ccc(N/N=C/c2ccc(O)c(O)c2O)c([N+](=O)[O-])c1	none (no result: proCasp3 act, proCasp7 act)
CC(=O)Nc1ccc(S(=O)(=O)Nc2cccc(C(=O)NC(C)(C)C)c2)cc1	NR3A LBD binder 12.5
CN1CCN([C@H]2CS(=O)(=O)N[C@@H]2COCc2ccccc2)CC1	none (no result: proCasp3 act, proCasp7 act, NR3A LBD binder)
CCCCCCN1C[C@H](n2cc(C3CC3)nn2)[C@@H](O)C[C@@H]1c1ccc(OC)cc1	none (no result: proCasp3 act, proCasp7 act, NR3A LBD binder)
CC(C)n1c(O)c(/C=C2\C=NN=C2c2ccccc2)sc1=S	NR3A LBD binder 11
COC(=O)Cc1ccc(NC(=S)NCc2cccc(OC)c2)cc1	none
O=C(Nc1ccccc1)OCCNC(=O)c1cccc(Br)c1	none
COc1ccc(NC(=O)Nc2cccc(F)c2)c(OC)c1	none
Cc1ccc(C(=O)NCCc2c[nH]c3ccccc23)s1	NR3A LBD binder 27
CCCNC(=O)C1(C)CCCN(C(=O)COc2ccc(C(C)(C)C)cc2)C1 (configuration not stated)	none (no result: proCasp3 act, proCasp7 act, NR3A LBD binder)
CC(=O)c1cccc(OC(=O)Oc2cccc(C(C)=O)c2)c1	none (no result: proCasp3 act, proCasp7 act)
COc1ccc(NC(=O)c2ccc(F)cc2)cc1S(=O)(=O)Nc1cc(C)ccc1Br	NR3A LBD binder 21
CCC(Sc1ccccn1)C(=O)Nc1cccc([N+](=O)[O-])c1 (configuration not stated)	NR3A LBD binder 17
CCn1nc(C)c(CN2CCC(C(=O)Nc3cccc(-c4cccc(F)c4)c3)CC2)c1C	aDG glyco act 8.0
CS(=O)(=O)n1c2ccccc2c(=O)n1-c1ccccc1CCl	none (no result: proCasp3 act, proCasp7 act, NR3A LBD binder)
O=C(Nc1nc(-c2cc(Cl)sc2Cl)cs1)c1cccs1	NR3A LBD binder 14
CCN(CC)c1ccc(N=C2C=CC(=O)C=C2NC(C)=O)cc1	none (no result: proCasp3 act, proCasp7 act)
O=C(NCc1ccc(F)cc1F)[C@@H]1CCCN1C(=O)[C@@H]1CCCN1C(=O)c1cccc2ccccc12	none (no result: proCasp3 act, proCasp7 act, NR3A LBD binder)
COc1ccc(C(=O)NNC(=O)Nc2ccc(Cl)cc2)cc1	none
COc1ccc2c(n1)Sc1nc3ccccc3nc1N2	NR3A LBD binder 34
COc1ccc(C/C(O)=C(\C#N)c2nc3ccccc3s2)cc1	none
CNC(=O)c1ccccc1S(=O)(=O)c1ccccc1C#N	NR3A LBD binder 11
CCOC(=O)[C@]12CCC=C1N(Cc1ccco1)C(=O)[C@H](CC(=O)NCCc1ccccc1OC)C2	none (no result: proCasp3 act, proCasp7 act, NR3A LBD binder)
COc1cc2c(cc1OC)CN(C(=O)C1CCCN(C(=O)c3ccc(Cl)cc3)C1)CC2 (configuration not stated)	none
Cc1cc(C)nc(N/N=C/c2ccccc2OCc2ccc(Br)cc2)n1	none
CCN(CC(=O)NCc1cccs1)C(=O)c1cccc(S(=O)(=O)N(CC)c2ccccc2)c1	none (no result: proCasp3 act, proCasp7 act)
COc1ccccc1C(=O)NCC(=O)N1CC=C(c2ccccc2)CC1	none
Cc1noc2ncnc(Sc3ccc(Cl)cc3)c12	NR3A LBD binder 10
COc1ccc(NC(=O)c2ccc(-c3ccc([N+](=O)[O-])cc3)o2)cc1	NR3A LBD binder 25
COc1ccc(-n2c(C)cc(/C=C3/SC(=S)N(C)C3=O)c2C)cc1	none
CC(=O)Nc1ccc(NC(=O)/C=C/c2cccc(C(F)(F)F)c2)cc1	NR3A LBD binder 18
O=C(Nc1ccn(CCCN2CCC(N3CCOCC3)CC2)c(=O)n1)OCc1ccccc1	none (no result: proCasp3 act, proCasp7 act, NR3A LBD binder)
Nc1cc(-c2ccc(Br)cc2)[nH]n1	NR3A LBD binder 11.6

High-throughput results: PubChem, several laboratories
